Hits are enriched below; roughly 2.1% of the tested compounds scored in any of these assays.
C2C12 statin: suppressors of simvastatin-induced myotoxicity in C2C12 myotubes. rescue of ATP level, % at 7.49 µM. ATP luminescence, 48 h; scaled: DMSO 0, geranylgeraniol control 100. actives 0.78% (n = 330,000). AID 602340;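 active means mean ATP rescue above about 67%, or every replicate alone reaching that limit, limit read from the data, passing the limit was not always enough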;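 further: myotubes were challenged with 10 µM simvastatin during compound exposure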
DENV2 CPE rescue: protects cells from dengue virus 2 cytopathic effect; DENV2-infected cells, cytopathic effect rescue, plate reader; CPE inhibition, % at 9.99 µM; actives 1.7% (n = 350,000); AID 651640; in the data active means CPE inhibition above about 20%, passing the limit was not always enough; tested in BHK-21 cells;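 further: 0% = median of neutral control wells and 100% = median of positive control wells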
XiGFP reactiv: X-chromosome reactivation activator | XiGFP mouse fibroblasts, % GFP-positive cells imaging, 3 d; cells co-treated with 5-aza-dC sensitizer; scaled so ellipticine positive control = 100% | AID 743238 | actives 0.055% (n = 360,000) | activation, % at 7.58 µM;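 active means mean normalized replicate activation at least 10% and every replicate at or above 10%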;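 further: 0% = median of on-plate neutral control wells and 100% = ellipticine 6 µM median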
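assay system = SV40-immortalized XiGFP fibroblast cells, line 68-5-11 | buffer or medium = DMEM plus 5-aza-dC sensitizer | doses = single-point pinned compound dosing | times = 3-day compound exposure, then 15 min fixation at room temperature | benchmarks = positive control ellipticine, 6 µM final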
Cneo AK release: Cryptococcus neoformans lysis via adenylate kinase release | C. neoformans lysis, adenylate kinase release luminescence, 4 h; normalised: neutral wells 0, clomiphene wells 100 | lysis activity, % at 15 µM | actives 0.2% (n = 360,000);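 active means mean lysis activity across replicates of at least 80%, whatever share of replicates individually reach that level; inactive means mean lysis activity below 80%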
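Assay system: Cryptococcus neoformans yeast cells / Dosing: single-point compound dose / Timing: 4 h at 37 °C static, read 1 h later / Measured by: luminescence of released adenylate kinase using an AK detection reagent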
An asterisk follows results filed as active; x = no result shown; ! = a repeat was not active.

SMILES	C2C12 statin	DENV2 CPE rescue	XiGFP reactiv	Cneo AK release
C[C@@H]1CN([C@@H](C)CO)C(=O)c2cc(NC(=O)Cc3ccccc3)ccc2O[C@@H]1CN(C)Cc1ccncc1	15.6	2.8	0.4	-1.3
Oc1ccccc1/C=N/N1CCN(c2ccccn2)CC1	-16.3	-1.9	-0.1	x
C[C@@H]1CN([C@@H](C)CO)C(=O)Cc2cc(NS(=O)(=O)c3cccs3)ccc2O[C@@H]1CN(C)Cc1ccc(-c2ccccc2)cc1	41.6	44.3*	0.0	3.4
O=C(COc1ccc(-c2nnco2)cc1)NCc1ccccc1Cl	x	42.9*	-0.1	x
C[C@@H]1CN([C@H](C)CO)C(=O)c2cc(NC(=O)NC3CCCCC3)ccc2O[C@H]1CN(C)C(=O)Nc1ccc(F)cc1	3.3	2.4	-1.2	-9.1
O=C(C1=C[C@H](c2ccc3c(c2)OCO3)C[C@H](OCCCCO)O1)N1CCN(Cc2ccc3c(c2)OCO3)CC1	8.5	44.1*	0.1	-0.1
Cc1ccc(S(=O)(=O)Nc2ccc3c(c2)CC(=O)N([C@H](C)CO)C[C@H](C)[C@@H](CN(C)Cc2ccc(Oc4ccccc4)cc2)O3)cc1	50.0	-24.5	0.2	1.9
O=C(NCC1CCCCC1)[C@H]1[C@H](CO)[C@H]2Cn3c(cccc3=O)[C@@H]1N2CCc1ccccc1	-5.0	109.2*	0.0	-3.4
COc1ccc2c3c(n(C)c2c1)[C@@H](CO)N(S(=O)(=O)c1cn(C)cn1)CC31CCN(C)CC1	x	x	0.0	x
COc1ccc(NC(=O)Nc2ccc3c(c2)CC(=O)N([C@@H](C)CO)C[C@@H](C)[C@@H](CN(C)C(=O)NC2CCCCC2)O3)cc1	-15.1	3.6	0.0	-3.1
Cc1ccccc1NC(=O)CN1C(=O)S/C(=C\c2ccc(-c3cc(C(=O)O)ccc3C)o2)C1=O	x	12.1	40.1*	x
O=C(C1=C[C@H](C2CCCCC2)C[C@H](OCc2ccc(CO)cc2)O1)N1CCCC1	x	13.5	x	5.6
C[C@H](CO)N1C[C@H](C)[C@H](CN(C)S(=O)(=O)c2cccs2)Oc2ccc(NC(=O)Cc3cn(C)c4ccccc34)cc2C1=O	104.0*	12.1	-0.8	-0.7
C[C@H]1CN([C@@H](C)CO)C(=O)CCCn2nncc2CO[C@H]1CN(C)C(=O)Nc1ccc(F)cc1	1.1	13.0	-0.3	-2.6
CCC(=O)N1CC[C@@H]2[C@@H](CO)Nc3ccc(-c4ccc(OC)cc4)cc3[C@@H]21	5.7	130.7*	0.4	-17.8
CCOC(=O)N(C)C[C@H]1OCc2cnnn2CCCC(=O)N([C@H](C)CO)C[C@H]1C	7.2	-6.2	-0.1	-3.7
Cc1cccc(NC(=O)CCCCCN2C(=O)c3ccccc3C2=O)n1	92.4*	x	x	-0.3
O=C(C[C@H]1CC[C@H]2[C@@H](COC[C@@H](O)CN2C(=O)c2ccccc2)O1)NCc1cccc(F)c1	-1.7	-6.1	0.1	-1.6
C[C@@H]1COC(=O)[C@@H](Cc2ccc(F)cc2)C/C=C\C[C@@H](CC(=O)N[C@H](CO)Cc2ccccc2)C(=O)N1	-1.7	-5.8	-0.3	6.5
C[C@@H]1CN([C@H](C)CO)C(=O)c2cccc(NC(=O)C3CCOCC3)c2O[C@@H]1CN(C)C	-3.1	10.3	0.0	-6.1
Clc1ccccc1OCc1nc(-c2ccc(Br)o2)no1	-40.3	-7.0	0.0	-8.8
Cc1ccc(-c2cc(N)n(-c3ccc(C)cc3)n2)cc1	111.8*	x	x	-0.3
C[C@@H]1CN([C@@H](C)CO)S(=O)(=O)c2ccc(C#Cc3ccccn3)cc2O[C@@H]1CN(C)Cc1ccccc1	21.9	-7.4	0.1	0.2
CC(=O)N1CC2(C1)[C@@H](c1ccc(-c3ccc(F)cc3)cc1)[C@@H](CO)N2C(C)=O	x	78.2*	0.3	x
CCNC(=O)C[C@@H]1CC[C@H]2[C@@H](COc3ccc(NC(=O)c4cccc(C(F)(F)F)c4)cc3C(=O)N2C)O1	22.5	3.2	0.0	2.8
SMILES	C2C12 statin	DENV2 CPE rescue	XiGFP reactiv	Cneo AK release
CCCCN(C(=O)c1ccccc1OCc1ccc(F)cc1)c1c(N)n(CC(C)C)c(=O)[nH]c1=O	x	66.4*	0.3	-1.4
OC[C@@H]1[C@@H](c2ccc(-c3ccc(F)cc3)cc2)[C@@H]2CN(Cc3ccccn3)CCCCN12	x	63.2*	-0.1	2.1
COc1ccc(CNC(=O)C2CC(c3ccc(OC)cc3)=NO2)cc1 (stereo unspecified)	2.1	x	x	1.9
COc1ccc(S(=O)(=O)Nc2ccc3c(c2)CC(=O)N([C@@H](C)CO)C[C@@H](C)[C@H](CN(C)Cc2ccc(-c4ccccc4)cc2)O3)cc1	140.2*	-22.1	-0.9	1.1
Cc1ccc(C(O)c2ncc(-c3ccc4ccccc4c3)[nH]2)cc1 (stereo unspecified)	-5.7	75.8*	0.2	3.2
CC(C)C[C@H](NC(=O)c1[nH]cnc1C(=O)N[C@@H](Cc1ccccc1)C(=O)OCc1ccccc1)C(=O)OCc1ccccc1	136.8*	7.3	0.1	-0.1
C#CCN(C(=O)c1ccc(OC2CCN(C(=O)CCOC)CC2)cc1)C1CCCCC1	5.4	0.2	-0.1	102.7*
Cc1ccc(CNC(=O)C23CN(Cc4ccccc4)CC2C(c2ccc([N+](=O)[O-])cc2)=NO3)cc1 (stereo unspecified)	91.9*	x	0.1	-0.9
CC1CC(C)CN(C(=O)COC(=O)c2ccc([N+](=O)[O-])o2)C1 (stereo unspecified)	8.5	-2.8	0.3	0.8
COc1cc(CN2CC3(CCN(C(=O)CN4CCOCC4)CC3)c3c(n(C)c4cc(OC)ccc34)[C@@H]2CO)cc(OC)c1	x	-9.2	0.3	x
N#Cc1cccnc1N1CCN(C(=O)c2ccccc2)CC1	3.6	52.1*	0.1	0.8
COc1cc2c(cc1OC)C(=O)CCS2	124.7*	x	x	-1.9
CN(C(=O)c1ccc(NC(=O)Cc2ccc(NC(=O)C3CCN(C(=O)C4CCC4)CC3)cc2)cc1)C1CC1	-6.3	-7.0	0.1	0.8
COc1ccc(-c2ccc([C@@H]3[C@H]4CN(CC5CCOCC5)CCCCN4[C@H]3CO)cc2)cc1	0.5	62.8*	0.3	-1.5
Cc1c(Nc2cc(Cl)c3nonc3c2[N+](=O)[O-])c(=O)n(-c2ccccc2)n1C	x	2.4	19.1*	x
C[C@H](CO)N1C[C@H](C)[C@@H](CN(C)C(=O)Nc2ccccc2)Oc2c(NC(=O)c3ccncc3)cccc2C1=O	12.1	42.1*!	0.4	1.6
COc1cc2cc(CCCOC(=O)c3cc(OC)c(OC)c(OC)c3)oc(=O)c2cc1OC	-8.2	-5.6	0.0	-5.0
CC1=NCCN1CCNC(=O)Nc1ccc(C(C)(C)C)cc1	x	23.7*	0.1	-0.1
C[C@@H]1CN([C@H](C)CO)C(=O)Cc2cc(NC(=O)NC3CCCCC3)ccc2O[C@H]1CN(C)CC1CCCCC1	13.3	24.9*	-1.3	x
CCN(CC)S(=O)(=O)c1cccc(C(=O)OC2CCOC2=O)c1 (stereo unspecified)	44.5	-5.1	0.1	-6.4
Cc1cc(C)nc(N/N=C/C2=C(O)CC(c3ccccc3)CC2=O)n1 (stereo unspecified)	x	31.9*	0.0	x
